system: Artemia; assay: Toxicity against brine shrimp; assay type: organism-based; conditions: in vivo

Structure (SMILES)	Activity
C[C@H]1CC[C@H]2[C@H]1C[C@H](C(C)(C)O)CC[C@@]2(C)O	Non-toxic
C[C@H]1CC[C@H]2[C@H]1C[C@]1([C@@H](C)CO)CC[C@]2(C)O1	Non-toxic
CC(=O)NC(Cc1ccc(OCC=C(C)C)cc1)C(=O)O (stereo not given)	Toxic
CC(C)=CCOc1ccc(CCO)cc1 [ETROGOL]	Toxic
CC(=O)OCCc1ccc(OCC=C(C)C)cc1 [ETROGOL ACETATE]	Toxic
C=C(C)[C@@H]1CC[C@@](C)(O)[C@H]2CC[C@H](C)[C@@H]2C1	Non-toxic

biological target: 5-hydroxytryptamine receptor 2A (Rattus norvegicus) (UniProt P14842); assay: Displacement of [3H]ketanserin from rat 5HT2A receptor expressed in mouse NIH3T3 cells assessed as bound radiolabeled ligand remaining by liquid scintillation relative to control; assay type: cell-based; conditions: not given
Method in brief: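 Crude membranes from confluent NIH 3T3 cells stably expressing rat 5-HT2A receptor (DMEM, 10% calf serum, geneticin), prepared freshly in 50 mM Tris, 4 mM CaCl2, 10 µM pargyline, pH 7.4. Tritiated ligand 0.5 nM final; nonspecific binding with 10 µM 5-HT; test compounds at 100 µM. Triplicate 1 mL reactions, 30 min at 30 °C. Glass-fiber filtration, scintillation counting, reported as percent of control binding.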

Sequence of 5-hydroxytryptamine receptor 2A (Rattus norvegicus) (P14842 whole entry): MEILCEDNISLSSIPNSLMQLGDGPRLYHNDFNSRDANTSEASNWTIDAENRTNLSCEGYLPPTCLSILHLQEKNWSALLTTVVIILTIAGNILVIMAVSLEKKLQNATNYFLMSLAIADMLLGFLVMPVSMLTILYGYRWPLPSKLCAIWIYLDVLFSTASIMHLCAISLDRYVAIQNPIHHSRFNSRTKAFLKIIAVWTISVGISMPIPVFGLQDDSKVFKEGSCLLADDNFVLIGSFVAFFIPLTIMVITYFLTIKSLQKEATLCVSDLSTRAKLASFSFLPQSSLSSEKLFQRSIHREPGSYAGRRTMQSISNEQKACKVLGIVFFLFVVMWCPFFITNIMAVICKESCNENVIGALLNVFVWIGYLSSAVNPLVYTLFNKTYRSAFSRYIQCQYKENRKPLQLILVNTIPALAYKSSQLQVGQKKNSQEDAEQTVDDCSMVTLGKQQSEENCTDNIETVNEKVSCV

Structure (SMILES)	Activity
CC(C)=CCOc1ccc(CCO)cc1 [ETROGOL]	85%
CC(=O)OCCc1ccc(OCC=C(C)C)cc1 [ETROGOL ACETATE]	11%

Results, then the compound that gave them:

Activity	Structure (SMILES)
85%	COC(=O)C(Cc1ccc(OCC=C(C)C)cc1)NC(C)=O (stereo not given)
85%	CC(=O)NC(Cc1ccc(OCC=C(C)C)cc1)C(=O)O (stereo not given)

Source: ChEMBL document CHEMBL1146574, “A novel 5-HT receptor ligand and related cytotoxic compounds from an acid mine waste extremophile” (J Nat Prod, 2003)
